Measured values from EPA's CvTdb concentration-time database.

What was measured:
[1] = system: Rat; experiment: concentration in plasma after dosing; conditions: dosed: Pyridine, 5 mg/kg, iv, Male, F344
[2] = system: Rat; experiment: concentration in plasma after dosing; conditions: 2 min; dosed: Pyridine; 10 mg/kg; oral; Male; F344
[3] = system: Rat; experiment: concentration in plasma after dosing; conditions: dosed: Pyridine, 5 mg/kg, oral, Male, F344
[4] = system: Mouse; experiment: concentration in plasma after dosing; conditions: 2.5 min; dosed: 2-Hydroxy-4-methoxybenzophenone; 250 mg/kg; oral; Male; B6C3F1
[5] = system: Mouse; experiment: concentration in plasma after dosing; conditions: 0.25 h; dosed: 2-Hydroxy-4-methoxybenzophenone; 250 mg/kg; oral; Female; B6C3F1
[6] = system: Mouse; experiment: concentration in plasma after dosing; conditions: 3 h; dosed: 2-Hydroxy-4-methoxybenzophenone; 250 mg/kg; oral; Female; B6C3F1
[7] = system: Rat; experiment: concentration in plasma after dosing; conditions: dosed: 2-Hydroxy-4-methoxybenzophenone, 100 mg/kg, oral, Male, F344
[8] = system: Mouse; experiment: concentration in plasma after dosing; conditions: 2 h; dosed: 2-Hydroxy-4-methoxybenzophenone; 50 mg/kg; iv; Male; B6C3F1
[9] = system: Rat; experiment: concentration in plasma after dosing; conditions: dosed: 2-Hydroxy-4-methoxybenzophenone, 500 mg/kg, oral, Female, F344
[10] = system: Mouse; experiment: concentration in plasma after dosing; conditions: 2 h; dosed: 2-Hydroxy-4-methoxybenzophenone; 50 mg/kg; iv; Female; B6C3F1
[11] = system: Rat; experiment: concentration in plasma after dosing; conditions: dosed: 2-Hydroxy-4-methoxybenzophenone, 100 mg/kg, oral, Male, F344; remark: listed apart in the source
[12] = system: Mouse; experiment: concentration in plasma after dosing; conditions: 2 h; dosed: 2-Hydroxy-4-methoxybenzophenone; 500 mg/kg; oral; Male; B6C3F1
[13] = system: Rat; experiment: concentration in plasma after dosing; conditions: 5 min; dosed: alpha-Thujone; 25 mg/kg; oral; Male; Harlan Sprague Dawley
[14] = system: Rat; experiment: concentration in plasma after dosing; conditions: 10 min; dosed: alpha-Thujone; 25 mg/kg; oral; Male; Harlan Sprague Dawley
[15] = system: Rat; experiment: concentration in plasma after dosing; conditions: 0.5 h; dosed: alpha-Thujone; 50 mg/kg; oral; Female; Harlan Sprague Dawley
[16] = system: Rat; experiment: concentration in plasma after dosing; conditions: 6 h; dosed: alpha-Thujone; 25 mg/kg; oral; Male; Harlan Sprague Dawley
[17] = system: Rat; experiment: concentration in brain after dosing; conditions: 5 min; dosed: alpha-Thujone; 50 mg/kg; oral; Female; Harlan Sprague Dawley
[18] = system: Rat; experiment: concentration in plasma after dosing; conditions: 2 min; dosed: alpha-Thujone; 25 mg/kg; oral; Female; Harlan Sprague Dawley
[19] = system: Rat; experiment: concentration in plasma after dosing; conditions: 10 min; dosed: alpha-Thujone; 25 mg/kg; oral; Male; Harlan Sprague Dawley; remark: listed apart in the source
[20] = system: Rat; experiment: concentration in brain after dosing; conditions: 10 min; dosed: alpha-Thujone; 25 mg/kg; oral; Male; Harlan Sprague Dawley
[21] = system: Rat; experiment: concentration in liver after dosing; conditions: 3 h; dosed: Perfluorohexane-1-sulphonic acid – potassium salt; 16 mg/kg; oral; Female; F344
[22] = system: Rat; experiment: concentration in plasma after dosing; conditions: dosed: Perfluorohexane-1-sulphonic acid – potassium salt, 4 mg/kg, oral, Male, F344
[23] = system: Rat; experiment: concentration in kidney after dosing; conditions: 3 h; dosed: Perfluorohexane-1-sulphonic acid – potassium salt; 16 mg/kg; oral; Female; Harlan Sprague Dawley
[24] = system: Rat; experiment: concentration in kidney after dosing; conditions: 6 h; dosed: Perfluorohexane-1-sulphonic acid – potassium salt; 16 mg/kg; oral; Female; F344
[25] = system: Hamster; experiment: concentration in plasma after dosing; conditions: dosed: 2,4-Dichlorophenoxyacetic acid, 8.0 mg/kg, iv, Male, Syrian Golden
Summary of the method: (§1)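 Points were largely digitised from plot screenshots with WebPlotDigitizer or otherwise copied from tables, and they remain in the units each source reported. They come from published in vivo toxicokinetic studies and two structured collections. Sampling and analytical methods follow each source and were often not reported.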

[26] = system: Hamster; experiment: concentration in plasma after dosing; conditions: dosed: 2,4-Dichlorophenoxyacetic acid, 8.0 mg/kg, oral, Male, Syrian Golden
Summary of the method: as §1

[27] = system: Hamster; experiment: concentration in plasma after dosing; conditions: dosed: 2,4-Dichlorophenoxyacetic acid, 8.0 mg/kg, iv, Male, Syrian Golden; remark: listed apart in the source
Summary of the method: as §1

[28] = system: Rat; experiment: concentration in plasma after dosing; conditions: dosed: Methyleugenol, 37 mg/kg, oral, Male, F344/N
[29] = system: Rat; experiment: concentration in plasma after dosing; conditions: dosed: Methyleugenol, 37 mg/kg, oral, Male, F344/N; remark: listed apart in the source
[30] = system: Rat; experiment: concentration in plasma after dosing; conditions: dosed: Methyleugenol, 37 mg/kg, oral, Male, F344/N; remark: listed apart in the source
[31] = system: Rat; experiment: concentration in plasma after dosing; conditions: 0.5 h; dosed: Primidone; 130 mg/kg; oral; Male; Harlan Sprague Dawley
[32] = system: Rat; experiment: concentration in plasma after dosing; conditions: 6 h; dosed: Primidone; 30 mg/kg; oral; Female; F344
[33] = system: Rat; experiment: concentration in plasma after dosing; conditions: 3 h; dosed: Primidone; 80 mg/kg; oral; Male; F344

c1ccncc1 [Pyridine]
concentration in plasma [ng/mL]
Conditions	0.5 h	1 h	8 h
[1]	3400	–	874
[3]	–	3160	1170

Conditions	concentration in plasma [ng/mL]
[2]	453

O=C(c1ccccc1)c1ccc(O)cc1O [2,4-Dihydroxybenzophenone]
Conditions	concentration in plasma [ng/mL]
[4]	92.3
[5]	437
[6]	162
[8]	217
[10]	46.1
[12]	318

Conditions	concentration in plasma [ng/mL]
[7], 0.5 h	160
[7], 5 h	40
[9], 10 h	150
[9], 10 min	258
[11], 0.25 h	91
[11], 4 h	43.8

CC(C)[C@]12CC(=O)[C@H](C)[C@H]1C2 [alpha-Thujone]
Conditions	concentration in brain [ng/g]	concentration in plasma [ng/mL]
[13]	–	93.4
[14]	–	408
[15]	–	475
[16]	–	83.5
[17]	105	–
[18]	–	10.6
[19]	–	243
[20]	2000	–

O=S(=O)([O-])C(F)(F)C(F)(F)C(F)(F)C(F)(F)C(F)(F)C(F)(F)F.[K+] [Perfluorohexane-1-sulphonic acid – potassium salt]
Conditions	concentration in kidney [ng/g]	concentration in liver [ng/g]
[21]	–	63900
[23]	42800	–
[24]	39300	–

[22]
Conditions	concentration in plasma [ng/mL]
3 h	28000
24 h	31600
1200 h	3240

O=C(O)COc1ccc(Cl)cc1Cl [2,4-Dichlorophenoxyacetic acid]
concentration in plasma [ng/mL]
Conditions	[25]	[26]	[27]
0.25 h	36900	21800	–
0.5 h	6320	8620	–
1 h	939	1740	–
1.5 h	–	761	327
2 h	–	1360	159
2.5 h	351	115	–
2.5 min	113000	–	127000
5 min	–	25700	68500
6 h	–	466	–
10 min	–	–	43200
20 min	26600	–	15900
40 min	–	–	2690

C=CCc1ccc(OC)c(OC)c1 [Methyleugenol]
Conditions	concentration in plasma [ng/mL]
[28], 5 h	7.02
[28], 20 min	53.8
[29], 6 h	11.1
[29], 10 min	176
[30], 2 min	36
[30], 3 h	46.1

CCC1(c2ccccc2)C(=O)NCNC1=O [Primidone]
Conditions	concentration in plasma [ng/mL]
[31]	55800
[32]	12100
[33]	37200
